Source: ChEMBL document CHEMBL3785032, “Zerumbone Suppresses Osteopontin-Induced Cell Invasion Through Inhibiting the FAK/AKT/ROCK Pathway in Human Non-Small Cell Lung Cancer A549 Cells” (J Nat Prod, 2016)
The source made the active and inactive calls. No cut-off for these calls is given here.

What was measured:
[1] = Inhibition of FAK/AKT/ROCK signaling pathway in human A549 cells assessed as decrease in OPN-induced lamellipodia formation at 10 uM after 24 hrs by rhodamine phalloidin/DAPI staining based immunofluorescence assay; assay type: cell-based
Procedure, shortened: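 5 × 10^4 cells/well were seeded on chamber slides and treated with 1 nM OPN for 24 h with or without 10 μM compound. Cells were fixed in 4% formaldehyde/PBS pH 7.4 for 10 min and permeabilized in 0.5% Triton X-100 for 5 min. They were stained with 100 nM rhodamine phalloidin for 30 min at room temperature in the dark, counterstained with DAPI, and imaged by confocal microscopy at 600×.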

[2] = Inhibition of FAK/AKT/ROCK signaling pathway in human A549 cells assessed as decrease in OPN-induced AKT phosphorylation at 5 to 10 uM after 15 mins by Western blot analysis; assay type: cell-based
[3] = Inhibition of FAK/AKT/ROCK signaling pathway in human A549 cells assessed as decrease in OPN-induced phosphorylation of LIMK1/2 at 5 to 10 uM after 24 hrs by Western blot analysis; assay type: cell-based
Procedure, shortened: (§1)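 A549 cells were given 1 nM OPN for 24 h with or without compound. 25–30 μg total protein per lane was probed with primary antibodies overnight at 4 °C, then secondary antibodies for 2 h at room temperature. Detection was by enhanced chemiluminescence, with densitometric band quantification. Mean ± SD of two independent experiments; Student's t test.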

[4] = Inhibition of FAK/AKT/ROCK signaling pathway in human A549 cells assessed as decrease in OPN-induced ROCK1 expression at 5 to 10 uM after 24 hrs by Western blot analysis; assay type: cell-based; procedure, shortened: as §1
A549 [5] = assay: Effect on total cofilin protein level in OPN-stimulated human A549 cells at 5 to 10 uM after 24 hrs by Western blot analysis; assay type: ADME, cell-based; conditions: a549, 24 h; procedure, shortened: as §1
A549 [6] = assay: Effect on total FAK protein level in OPN-stimulated human A549 cells at 5 to 10 uM after 24 hrs by Western blot analysis; assay type: ADME, cell-based; conditions: a549, 24 h; procedure, shortened: as §1
A549 [7] = assay: Anti-invasive activity in human A549 cells assessed as inhibition of OPN-induced cell invasion to matrigel coated invasion chamber at 10 uM preincubated for 30 mins followed by OPN stimulation measured after 24 hrs by boyden chamber assay; assay type: functional
Procedure, shortened: (§2)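 Boyden chamber with a Matrigel-coated filter. Cells were pretreated with compound for 30 min and loaded into the upper wells, with 1 nM OPN in the lower wells. After 24 h at 37 °C, cells were stained, random fields were photographed at 200×, and cells on the lower surface were counted. Mean ± SD of two independent experiments; Student's t test.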

A549 [8] = assay: Cytotoxicity against human A549 cells assessed as reduction in cell viability at 10 uM after 24 hrs by MTT assay; assay type: cell-based; conditions: a549, 24 h
Procedure, shortened: (§3)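 A549 cells were exposed to compound in serum-free medium for 24 h, and viability was read by MTT assay. Mean ± SD of three independent experiments; Student's t test versus untreated control.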

A549 [9] = assay: Cytotoxicity against human A549 cells assessed as reduction in cell viability at 20 uM after 24 hrs by MTT assay; assay type: cell-based; conditions: a549, 24 h; procedure, shortened: as §3
A549 [10] = assay: Anti-invasive activity in human A549 cells assessed as inhibition of OPN-induced cell invasion to matrigel coated invasion chamber at 5 uM preincubated for 30 mins followed by OPN stimulation measured after 24 hrs by boyden chamber assay; assay type: functional; procedure, shortened: as §2
A549 [11] = assay: Effect on total ROCK1 protein level in OPN-stimulated human A549 cells at 5 to 10 uM after 24 hrs by Western blot analysis; assay type: ADME, cell-based; conditions: a549, 24 h; procedure, shortened: as §1
[12] = Inhibition of FAK/AKT/ROCK signaling pathway in human A549 cells assessed as decrease in OPN-induced phosphorylation of cofilin at 5 to 10 uM after 24 hrs by Western blot analysis; assay type: cell-based; procedure, shortened: as §1
[13] = biological target: Focal adhesion kinase 1 (Homo sapiens) (UniProt Q05397); assay: Inhibition of FAK signaling pathway in human A549 cells assessed as decrease in OPN-induced FAK phosphorylation at 5 to 10 uM after 15 mins by Western blot analysis; assay type: cell-based
A549 [14] = assay: Effect on total AKT protein level in OPN-stimulated human A549 cells at 5 to 10 uM after 24 hrs by Western blot analysis; assay type: ADME, cell-based; conditions: a549, 24 h; procedure, shortened: as §1
A549 [15] = assay: Effect on total LIMK1/2 protein level in OPN-stimulated human A549 cells at 5 to 10 uM after 24 hrs by Western blot analysis; assay type: ADME, cell-based; conditions: a549, 24 h; procedure, shortened: as §1

Sequence of Focal adhesion kinase 1 (Homo sapiens) (Q05397 2-1052 limits assumed): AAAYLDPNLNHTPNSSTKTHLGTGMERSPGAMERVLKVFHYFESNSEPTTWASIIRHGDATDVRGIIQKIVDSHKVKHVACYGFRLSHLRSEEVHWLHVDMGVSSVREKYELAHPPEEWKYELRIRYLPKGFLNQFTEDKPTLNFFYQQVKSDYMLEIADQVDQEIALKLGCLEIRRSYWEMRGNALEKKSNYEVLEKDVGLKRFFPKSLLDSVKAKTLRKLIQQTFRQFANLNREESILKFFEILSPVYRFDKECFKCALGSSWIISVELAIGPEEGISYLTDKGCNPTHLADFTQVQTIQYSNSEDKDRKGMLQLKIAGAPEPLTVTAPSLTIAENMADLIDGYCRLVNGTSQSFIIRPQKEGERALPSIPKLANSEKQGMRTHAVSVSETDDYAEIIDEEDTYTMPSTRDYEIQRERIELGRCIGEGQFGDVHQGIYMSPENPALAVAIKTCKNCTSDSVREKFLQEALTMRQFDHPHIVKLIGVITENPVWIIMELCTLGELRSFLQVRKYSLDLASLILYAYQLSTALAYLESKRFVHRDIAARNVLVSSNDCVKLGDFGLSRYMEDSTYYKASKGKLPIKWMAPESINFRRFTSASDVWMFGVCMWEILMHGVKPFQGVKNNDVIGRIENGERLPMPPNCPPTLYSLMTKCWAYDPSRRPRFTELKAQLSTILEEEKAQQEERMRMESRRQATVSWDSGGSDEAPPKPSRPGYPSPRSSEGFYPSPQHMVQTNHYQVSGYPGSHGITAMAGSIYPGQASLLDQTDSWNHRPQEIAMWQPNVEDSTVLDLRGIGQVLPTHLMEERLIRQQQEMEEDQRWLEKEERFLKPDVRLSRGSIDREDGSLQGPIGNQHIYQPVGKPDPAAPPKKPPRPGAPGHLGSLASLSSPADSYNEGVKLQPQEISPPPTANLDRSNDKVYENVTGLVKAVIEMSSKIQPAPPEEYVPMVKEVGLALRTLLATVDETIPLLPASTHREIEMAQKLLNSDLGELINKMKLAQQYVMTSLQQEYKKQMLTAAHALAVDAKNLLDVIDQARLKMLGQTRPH

Structure (SMILES): C/C1=C\CC(C)(C)/C=C/C(=O)/C(C)=C/CC1 [ZERUMBONE]
- inhibition [1]: Active
- inhibition [2]: Active
- inhibition [3]: Dose-dependent effect
- inhibition [4]: Dose-dependent effect
- Activity (A549 [5]): Non-toxic
- Activity (A549 [6]): Non-toxic
- inhibition at 10 µM (A549 [7]): 69%
- Activity (A549 [8]): Non-toxic
- Activity (A549 [9]): Toxic
- inhibition at 5 µM (A549 [10]): 48%
- Activity (A549 [11]): Non-toxic
- inhibition [12]: Dose-dependent effect
- inhibition [13]: Active
- Activity (A549 [14]): Non-toxic
- Activity (A549 [15]): Non-toxic
